Measured values: ChEMBL document CHEMBL5674890, “Selective inhibition of CBP/p300 HAT by A-485 results in suppression of lipogenesis and hepatic gluconeogenesis” (Cell Death Dis, 2020)
Activity calls are given as the source filed them. The rule behind the calls is not given here.

Experiments:
Mus musculus [1] = experiment: Anti-obesity activity in 16 hrs fasted C57BL/6 mouse supplemented with normal chow diet assessed as decrease in blood glucose level at 20 mg/kg/day, ip administered for 1 week measured after 15 mins by intraperitoneal glucose tolerance test; type: functional, organism-based; conditions: time 1.0 weeks
Procedure, shortened: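 Male C57BL/6 mice on normal chow, 8 weeks old, given 20 mg·kg−1·day−1 ip daily for 7 days. After 16 h fasting, glucose 2 g/kg body weight ip; blood glucose read during the test. Mean ± SEM, n = 5–9; t test or ANOVA, P < 0.05.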

Mus musculus [2] = experiment: Anti-obesity activity in C57BL/6 mouse supplemented with high fat diet assessed as decrease in total fat mass at 20 mg/kg/day, ip administered for 1 week; type: functional, organism-based; conditions: time 1.0 weeks
Procedure, shortened: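 Male C57BL/6 mice fed high-fat diet for 14 weeks from 5 weeks of age, then ip 20 mg·kg−1·day−1 for 7 days. Body weight, EchoMRI lean/fat mass, and random or 16 h-fasted blood glucose recorded, as the line states.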

Mus musculus [3] = experiment: Inhibition of lipogenesis in C57BL/6 mouse supplemented with high-fat diet assessed as decrease in SREBP-1c mRNA expression at 20 mg/kg/day, ip administered for 1 week measured by RT-qPCR assay; type: functional, organism-based; conditions: time 1.0 weeks
Procedure, shortened: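 Male C57BL/6 mice were fed high-fat diet for 14 weeks from 5 weeks of age, then injected ip with 20 mg·kg−1·day−1 for 7 days or given vehicle. Epididymal and inguinal WAT were weighed, examined by H&E, and analysed. Transcripts were measured by Trizol/SYBR Green RT-qPCR; proteins by western blot. n = 5–9; mean ± SEM.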

Mus musculus [4] = experiment: Inhibition of lipogenesis in C57BL/6 mouse supplemented with normal chow diet assessed as decrease in ACC protein expression at 20 mg/kg/day, ip administered for 1 week measured by western blot analysis; type: functional, organism-based; conditions: time 1.0 weeks
Procedure, shortened: (§1)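 Eight-week-old male C57BL/6 mice on normal chow were given 20 mg·kg−1·day−1 ip daily for 7 days or vehicle. Epididymal WAT was collected. Lipogenic, adipogenic and fatty-acid-oxidation transcripts were quantified by Trizol extraction and SYBR Green RT-qPCR. FAS, ACC, PPARγ and C/EBPα protein were assessed by western blot. n = 5–9; mean ± SEM.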

Mus musculus [5] = experiment: Inhibition of lipogenesis in C57BL/6 mouse supplemented with normal chow diet assessed as effect on ACADVL mRNA expression at 20 mg/kg/day, ip administered for 1 week measured by RT-qPCR assay; type: functional, organism-based; conditions: time 1.0 weeks; procedure, shortened: as §1
Adipocyte [6] = experiment: Inhibition of lipogenesis in mouse adipocytes isolated stromal vascular cells assessed as decrease in ACC mRNA expression measured after 24 hrs by RT-qPCR assay; type: functional, cell-based
Procedure, shortened: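 Stromal vascular cells came from collagenase-digested inguinal WAT of C57BL/6 mice and were grown in DMEM/F12 with 10% FBS. At confluence, differentiation used insulin 5 μg/ml, dexamethasone 1 μM and IBMX 0.5 mM for 48 h, then insulin alone for 6 days. Fully differentiated day-8 adipocytes were exposed to A-485 for 24 h. Transcripts were quantified by RT-qPCR.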

Adipocyte [7] = experiment: Inhibition of lipogenesis in mouse adipocytes isolated stromal vascular cells assessed as decrease in SCD1 mRNA expression measured after 24 hrs by RT-qPCR assay; type: functional, cell-based
Procedure, shortened: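 Stromal vascular cells from inguinal WAT of C57BL/6 mice, grown in DMEM/F12 + 10% FBS at 37 °C, 10% CO2. At confluence, induced 48 h with 5 μg/ml insulin, 1 μM dexamethasone, 0.5 mM isobutylmethylxanthine, then 6 days in 5 μg/ml insulin; fully differentiated day 8. Mature adipocytes exposed to inhibitor 24 h. Total RNA by Trizol, SYBR Green RT-qPCR; protein by western blot.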

Mus musculus [8] = experiment: Inhibition of hepatic lipogenesis in C57BL/6 mouse supplemented with high fat diet assessed as decrease in total cholesterol level at 20 mg/kg/day, ip administered for 1 week; type: functional, organism-based; conditions: time 1.0 weeks
Procedure, shortened: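 Male C57BL/6 mice received ip A-485 at 20 mg·kg−1·day−1 for 7 days, versus vehicle. NCD mice were 8 weeks old. HFD mice had been on high-fat diet for 14 weeks from 5 weeks of age. Liver triglyceride and total cholesterol content was determined. n = 5–9; mean ± SEM.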

Hepatocyte [9] = experiment: Inhibition of glucogenesis in mouse primary hepatocytes stimulated with 100 uM 8-Br-cAMP assessed as decrease in glucose production at 3 uM in combination with 2 mM metformin; type: functional, cell-based
Procedure, shortened: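 Primary mouse hepatocytes pretreated with 100 nM dexamethasone for 16 h. Glucose production then measured in glucose-free DMEM with 1 mM pyruvate, 10 mM lactate and 0.25% BSA, in the presence of 100 μM 8-Br-cAMP, with 3 μM compound plus 2 mM metformin. Medium glucose assayed colorimetrically. Three independent experiments.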

HepG2 [10] = experiment: Inhibition of glucogenesis in human HepG2 cells stimulated with 8-Br-cAMP at 3 uM assessed as effect on change in TORC2/CREB interaction measured by coimmunoprecipitation analysis; type: functional, cell-based
Procedure, shortened: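 HepG2 cells treated with 3 μM compound. CREB association with CBP and TORC2 assessed by coimmunoprecipitation (antibody 2 h, protein A/G beads overnight at 4 °C) and western blot.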

HepG2 [11] = experiment: Inhibition of glucogenesis in human HepG2 cells stimulated with 8-Br-cAMP at 3 uM assessed as effect on increased CRE luciferase activity; type: functional, cell-based
Procedure, shortened: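 HepG2 cells treated with 3 μM compound; CRE reporter activity measured. Mean ± SEM, three independent experiments.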

Hepatocyte [12] = experiment: Inhibition of glucogenesis in mouse primary hepatocytes stimulated with 100 uM 8-Br-cAMP assessed as effect on HNF4alpha mRNA expression at 3 uM measured after 8 hrs by RT-qPCR assay; type: functional, cell-based
Procedure, shortened: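 Primary mouse hepatocytes treated with 3 μM compound and 100 μM 8-Br-cAMP for 8 h. Trizol RNA, SYBR Green RT-qPCR of the named transcript. Mean ± SEM, three independent experiments.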

[13] = molecular target: T1, CREB-binding protein/Histone acetyltransferase p300 (Homo sapiens) (UniProt Q09472+Q92793); experiment: Inhibition of CBP/p300 in human HepG2 cells stimulated with 100 uM 8-Br-cAMP assessed as induction of FOXO1 deacetylation at 3 uM measured after 6 hrs; type: cell-based
Procedure, shortened: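 HepG2 cells given 3 μM compound and 100 μM 8-Br-cAMP for 6 h. Endogenous FOXO1 immunoprecipitated and its acetylation detected by immunoblot.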

[14] = molecular target: T1, CREB-binding protein/Histone acetyltransferase p300 (Homo sapiens); experiment: Inhibition of CBP/p300 in mouse primary hepatocytes stimulated with 100 uM 8-Br-cAMP assessed as decrease in FOXO1 abundance in cytoplasm at 3 uM; type: cell-based; conditions: Primary hepatocyte
Procedure, shortened: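 Primary mouse hepatocytes treated with 3 μM compound and 100 μM 8-Br-cAMP. Nuclear and cytoplasmic fractions separated with a commercial kit; FOXO1 detected by western blot.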

[15] = molecular target: T1, CREB-binding protein/Histone acetyltransferase p300 (Homo sapiens); experiment: Inhibition of CBP/p300 in mouse primary hepatocytes stimulated with 100 uM 8-Br-cAMP assessed as decrease in FOXO1 protein expression at 3 uM in presence of 10 uM MG132; type: cell-based; conditions: Primary hepatocyte
Procedure, shortened: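 Primary mouse hepatocytes exposed to 100 μM 8-Br-cAMP, 3 μM compound, 10 μg/ml cycloheximide and 10 μM MG132. FOXO1 protein measured by western blot, band intensity quantified. Three independent experiments.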

[16] = molecular target: T1, CREB-binding protein/Histone acetyltransferase p300 (Homo sapiens); experiment: Inhibition of CBP/p300 in mouse primary hepatocytes stimulated with 100 uM 8-Br-cAMP assessed as effect on COP1 protein expression at 3 uM measured after 12 hrs by western blot analysis; type: cell-based; conditions: Primary hepatocyte

T1 sequence (Q09472 whole entry, looked up): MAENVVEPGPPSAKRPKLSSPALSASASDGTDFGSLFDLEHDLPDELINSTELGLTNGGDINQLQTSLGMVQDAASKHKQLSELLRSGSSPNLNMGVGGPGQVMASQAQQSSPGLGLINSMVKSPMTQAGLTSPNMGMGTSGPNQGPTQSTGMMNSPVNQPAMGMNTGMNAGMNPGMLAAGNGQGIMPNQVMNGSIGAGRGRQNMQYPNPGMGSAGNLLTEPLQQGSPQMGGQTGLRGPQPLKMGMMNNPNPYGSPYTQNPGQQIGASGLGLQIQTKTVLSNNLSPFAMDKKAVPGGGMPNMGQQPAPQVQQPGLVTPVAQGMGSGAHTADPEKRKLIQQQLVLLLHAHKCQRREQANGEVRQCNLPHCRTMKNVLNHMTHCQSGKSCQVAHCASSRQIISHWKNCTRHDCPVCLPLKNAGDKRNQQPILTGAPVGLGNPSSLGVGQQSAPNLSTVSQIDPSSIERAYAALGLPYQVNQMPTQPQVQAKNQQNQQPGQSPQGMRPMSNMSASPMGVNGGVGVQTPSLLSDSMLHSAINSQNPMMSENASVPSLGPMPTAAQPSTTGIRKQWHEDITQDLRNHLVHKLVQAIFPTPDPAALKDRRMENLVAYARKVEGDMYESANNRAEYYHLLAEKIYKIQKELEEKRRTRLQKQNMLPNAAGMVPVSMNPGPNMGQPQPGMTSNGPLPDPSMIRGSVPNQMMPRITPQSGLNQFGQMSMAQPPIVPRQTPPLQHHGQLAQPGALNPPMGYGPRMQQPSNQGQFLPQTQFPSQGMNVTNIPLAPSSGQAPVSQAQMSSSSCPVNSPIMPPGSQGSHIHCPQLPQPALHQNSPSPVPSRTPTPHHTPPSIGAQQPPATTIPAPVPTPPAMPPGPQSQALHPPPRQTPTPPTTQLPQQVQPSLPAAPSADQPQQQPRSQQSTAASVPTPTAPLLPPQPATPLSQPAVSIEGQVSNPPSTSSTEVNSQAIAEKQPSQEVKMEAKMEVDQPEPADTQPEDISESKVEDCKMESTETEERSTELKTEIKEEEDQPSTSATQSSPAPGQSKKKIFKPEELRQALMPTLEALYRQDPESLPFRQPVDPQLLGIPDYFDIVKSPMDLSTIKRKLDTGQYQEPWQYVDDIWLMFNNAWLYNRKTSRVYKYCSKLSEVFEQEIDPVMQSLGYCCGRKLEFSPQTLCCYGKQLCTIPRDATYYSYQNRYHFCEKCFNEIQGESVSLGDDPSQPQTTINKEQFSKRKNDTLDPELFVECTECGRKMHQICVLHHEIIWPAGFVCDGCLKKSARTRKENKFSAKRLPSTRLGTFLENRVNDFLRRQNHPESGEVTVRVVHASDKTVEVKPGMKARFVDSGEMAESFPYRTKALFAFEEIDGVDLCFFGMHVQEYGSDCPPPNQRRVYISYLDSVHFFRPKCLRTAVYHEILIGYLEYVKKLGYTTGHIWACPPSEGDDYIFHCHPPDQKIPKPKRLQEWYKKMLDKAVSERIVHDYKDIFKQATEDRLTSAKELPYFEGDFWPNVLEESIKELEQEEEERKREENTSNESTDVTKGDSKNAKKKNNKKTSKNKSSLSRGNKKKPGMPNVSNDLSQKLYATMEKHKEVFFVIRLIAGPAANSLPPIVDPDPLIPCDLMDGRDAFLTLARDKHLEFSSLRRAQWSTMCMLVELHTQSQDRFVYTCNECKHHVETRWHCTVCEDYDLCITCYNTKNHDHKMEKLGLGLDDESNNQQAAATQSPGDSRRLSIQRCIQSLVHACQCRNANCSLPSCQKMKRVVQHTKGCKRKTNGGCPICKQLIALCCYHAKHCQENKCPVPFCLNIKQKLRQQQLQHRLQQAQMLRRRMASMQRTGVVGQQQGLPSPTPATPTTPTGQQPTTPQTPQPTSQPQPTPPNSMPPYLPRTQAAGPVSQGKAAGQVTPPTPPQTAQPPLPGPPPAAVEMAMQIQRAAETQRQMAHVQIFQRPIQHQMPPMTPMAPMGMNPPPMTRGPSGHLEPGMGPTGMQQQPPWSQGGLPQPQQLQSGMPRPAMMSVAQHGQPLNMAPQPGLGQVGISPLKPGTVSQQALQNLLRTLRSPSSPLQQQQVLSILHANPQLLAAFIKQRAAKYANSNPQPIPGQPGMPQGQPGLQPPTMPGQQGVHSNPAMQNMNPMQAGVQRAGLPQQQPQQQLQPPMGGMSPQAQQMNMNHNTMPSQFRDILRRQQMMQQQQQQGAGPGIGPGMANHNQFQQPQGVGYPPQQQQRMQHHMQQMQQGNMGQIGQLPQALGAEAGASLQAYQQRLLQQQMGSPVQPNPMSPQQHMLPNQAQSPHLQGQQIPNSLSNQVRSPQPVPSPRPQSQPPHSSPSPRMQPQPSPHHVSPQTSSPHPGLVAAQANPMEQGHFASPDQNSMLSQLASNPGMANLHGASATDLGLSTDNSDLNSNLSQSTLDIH
T1 sequence (Q92793 whole entry, looked up): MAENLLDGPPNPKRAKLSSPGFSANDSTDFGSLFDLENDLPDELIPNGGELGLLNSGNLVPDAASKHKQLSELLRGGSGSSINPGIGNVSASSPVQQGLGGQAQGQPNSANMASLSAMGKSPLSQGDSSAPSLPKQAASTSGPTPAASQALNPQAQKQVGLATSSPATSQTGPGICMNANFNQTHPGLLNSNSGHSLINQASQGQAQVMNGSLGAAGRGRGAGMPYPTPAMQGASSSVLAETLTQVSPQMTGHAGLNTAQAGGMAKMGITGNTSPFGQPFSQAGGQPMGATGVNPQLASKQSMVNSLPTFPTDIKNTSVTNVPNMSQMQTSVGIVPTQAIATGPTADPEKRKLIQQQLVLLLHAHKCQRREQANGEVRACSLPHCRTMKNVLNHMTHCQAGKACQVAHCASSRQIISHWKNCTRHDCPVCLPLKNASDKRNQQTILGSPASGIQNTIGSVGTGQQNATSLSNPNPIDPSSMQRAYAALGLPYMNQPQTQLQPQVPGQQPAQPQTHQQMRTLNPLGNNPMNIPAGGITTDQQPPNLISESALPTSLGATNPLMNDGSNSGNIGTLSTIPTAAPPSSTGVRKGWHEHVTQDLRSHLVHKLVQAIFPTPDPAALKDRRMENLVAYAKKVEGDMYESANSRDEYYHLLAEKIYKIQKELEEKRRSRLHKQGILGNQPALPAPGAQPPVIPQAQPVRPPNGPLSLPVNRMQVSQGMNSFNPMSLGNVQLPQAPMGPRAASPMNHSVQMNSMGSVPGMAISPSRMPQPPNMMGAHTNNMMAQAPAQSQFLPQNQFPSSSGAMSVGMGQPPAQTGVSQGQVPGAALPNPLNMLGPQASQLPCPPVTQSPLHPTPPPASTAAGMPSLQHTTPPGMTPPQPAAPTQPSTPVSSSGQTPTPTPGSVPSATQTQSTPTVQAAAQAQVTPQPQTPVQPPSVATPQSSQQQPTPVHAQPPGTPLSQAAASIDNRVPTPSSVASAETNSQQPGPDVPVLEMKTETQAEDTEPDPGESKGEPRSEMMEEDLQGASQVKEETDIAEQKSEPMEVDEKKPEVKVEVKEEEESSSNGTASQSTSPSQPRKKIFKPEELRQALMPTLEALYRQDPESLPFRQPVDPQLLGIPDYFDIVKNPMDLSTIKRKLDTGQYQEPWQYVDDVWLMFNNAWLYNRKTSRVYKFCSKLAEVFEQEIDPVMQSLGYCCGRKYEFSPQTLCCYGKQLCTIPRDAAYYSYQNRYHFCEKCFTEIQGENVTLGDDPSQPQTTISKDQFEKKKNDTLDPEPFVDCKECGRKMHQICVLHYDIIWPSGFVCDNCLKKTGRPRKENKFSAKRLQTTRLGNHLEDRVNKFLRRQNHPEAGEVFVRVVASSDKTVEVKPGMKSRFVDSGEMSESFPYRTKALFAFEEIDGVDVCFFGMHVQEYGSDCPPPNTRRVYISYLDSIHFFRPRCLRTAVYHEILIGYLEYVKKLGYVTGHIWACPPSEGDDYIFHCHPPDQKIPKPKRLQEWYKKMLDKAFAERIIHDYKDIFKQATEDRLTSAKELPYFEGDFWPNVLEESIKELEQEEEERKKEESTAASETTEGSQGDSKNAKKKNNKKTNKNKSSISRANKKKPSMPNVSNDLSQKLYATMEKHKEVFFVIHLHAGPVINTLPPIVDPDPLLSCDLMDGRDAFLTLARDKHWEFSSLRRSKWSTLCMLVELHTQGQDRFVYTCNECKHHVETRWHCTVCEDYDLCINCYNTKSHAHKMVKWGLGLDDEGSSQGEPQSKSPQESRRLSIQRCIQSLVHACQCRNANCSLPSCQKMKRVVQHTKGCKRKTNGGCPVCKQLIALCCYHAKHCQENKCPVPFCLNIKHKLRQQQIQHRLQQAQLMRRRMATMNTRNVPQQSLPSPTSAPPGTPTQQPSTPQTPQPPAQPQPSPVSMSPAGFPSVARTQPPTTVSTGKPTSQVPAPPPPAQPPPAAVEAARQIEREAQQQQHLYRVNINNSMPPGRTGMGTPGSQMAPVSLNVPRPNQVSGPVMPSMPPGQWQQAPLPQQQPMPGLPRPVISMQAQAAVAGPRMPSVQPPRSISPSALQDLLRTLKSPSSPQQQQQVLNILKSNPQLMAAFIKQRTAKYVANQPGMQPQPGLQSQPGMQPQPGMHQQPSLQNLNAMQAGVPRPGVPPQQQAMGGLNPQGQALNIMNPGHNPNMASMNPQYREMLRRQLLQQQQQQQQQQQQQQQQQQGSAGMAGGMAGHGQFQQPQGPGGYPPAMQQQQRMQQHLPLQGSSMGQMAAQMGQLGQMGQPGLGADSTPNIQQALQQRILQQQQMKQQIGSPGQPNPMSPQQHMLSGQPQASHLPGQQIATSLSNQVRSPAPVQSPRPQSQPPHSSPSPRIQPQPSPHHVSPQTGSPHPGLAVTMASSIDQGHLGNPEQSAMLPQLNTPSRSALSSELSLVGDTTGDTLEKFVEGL

CNC(=O)Nc1ccc2c(c1)CCS21OC(=O)N(CC(=O)N(Cc2ccc(F)cc2)[C@@H](C)C(F)(F)F)C1=O (stereo partly specified)
Activity (Mus musculus [1]): Active | Activity (Mus musculus [2]): Active | inhibition (Mus musculus [3]): Active | inhibition (Mus musculus [4]): Active | inhibition (Mus musculus [5]): inactive | inhibition (Adipocyte [6]): Active | inhibition (Adipocyte [7]): Active | inhibition (Mus musculus [8]): Active | inhibition (Hepatocyte [9]): Active | inhibition (HepG2 [10]): inactive | inhibition (HepG2 [11]): inactive | inhibition (Hepatocyte [12]): inactive | inhibition [13]: Active | inhibition [14]: Active | inhibition [15]: Active | inhibition [16]: inactive
